Compound activity: PubChem BioAssay, several laboratories
This is a sample that favours compounds with a hit; in the whole collection about 1.4% have one here.
UBC9 SUMO inh: inhibitors of in vitro SUMOylation cascade, primary screen, biochemical, HTRF, uHTS; 290,000 tested, 0.36% active; AID 2006, 2009; SUMO-conjugating enzyme UBC9 (Homo sapiens), P63279; HTRF SUMOylation assay, SAE1/SAE2 + UBC9; inhibition, % at 35 µM; in the data active means inhibition above about 50%, passing the limit was not always enough
Target sequence (P63279 whole entry, looked up): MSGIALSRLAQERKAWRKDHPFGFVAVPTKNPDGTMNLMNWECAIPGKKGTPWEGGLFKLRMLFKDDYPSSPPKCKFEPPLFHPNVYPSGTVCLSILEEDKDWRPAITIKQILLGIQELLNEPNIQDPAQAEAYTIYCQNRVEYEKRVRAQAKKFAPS
Neddylation inh: inhibitors of cullin neddylation, primary screen, biochemical, TR-FRET, uHTS, NAE and Ubc12; inhibition, % at 25 µM; 360,000 tested, 0.58% active; in the data active means inhibition above about 36%
UCH37 DUB inh: inhibitors of human UCH37 deubiquitinase, primary screen, biochemical, Ub-AMC cleavage, fluorescence; Ubiquitin carboxyl-terminal hydrolase isozyme L5 (Homo sapiens), Q9Y5K5; purified proteasome/UCH37; inhibition, % (test concentration not listed); 330,000 tested, 0.33% active;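 active means mean inhibition over replicate wells above about 20%, limit read from the data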;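 further: 0% = compound-free wells with enzyme and 100% = wells lacking proteasome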
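assay system = human UCH37 enzyme supplied as purified proteasome complex | amount = proteasome at 0.15 nM in the dispensed enzyme solution | schedule = 30 min compound-proteasome preincubation then 25 min substrate reaction, room temperature | measured by = fluorescence, ex 355 nm, em 460 nm | benchmarks = no-proteasome wells (full inhibition) and compound-free wells (no inhibition)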
CTSL1 counter: Fasciola hepatica cathepsin L1 inhibitors, primary screen, counter-screen for PFM18AAP inhibitor project, biochemical, QFRET, fluorogenic peptide substrate; recombinant F. hepatica cathepsin L1, Z-Leu-Arg-MCA fluorescence; inhibition, % at 5.96 µM; 300,000 tested, 0.49% active; AID 1906, 2009;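 active means inhibition above the mean of all tested compounds plus 3 SD, set per screening campaign, cut at about 17% in these data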;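 further: 0% = plate median of test compound wells and 100% = 1 µM Z-Phe-Ala-diazomethylketone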
* = called active by the depositor; i = inactive; nt = not tested or not shown; ! = repeats disagree.

SMILES	UBC9 SUMO inh	Neddylation inh	UCH37 DUB inh	CTSL1 counter
O=C1CCCC2=C1C(c1ccco1)Nc1ccc3ccccc3c12 (stereo not given)	27	54*	nt	-1
Cc1ccc2c(c1)c(=O)c1c3n2CCN(C(=O)CCl)C3CC1 (stereo not given)	47	12	4	77*
COc1cc(C=NNC(=O)CCN2CCN(C)CC2)cc2c1OCO2	nt	nt	1	nt
NC(=S)N/N=C/c1ccccc1OCCSc1ccc(Cl)cc1	5	7	nt	25*
Cc1c(OCc2nn[nH]n2)ccc2c3c(c(=O)oc12)CCCC3	14	nt	-149	2
COc1cc(C(C)=NN2CCN(c3ccccc3OC)CC2)ccc1O	nt	nt	5	nt
Cc1[nH]n(-c2ccccc2)c(=O)c1C(c1cccc([N+](=O)[O-])c1)c1c(C)[nH]n(-c2ccccc2)c1=O	92	-13	4	-4
C=CCn1cc(/C=C/c2cc[n+](C)cc2)c2ccccc21	18	-88	22*	2
O=S(=O)(Nc1ccc(O)c2ccccc12)c1ccc(Br)cc1	86*	nt	nt	0
Nc1nonc1-n1nnc(C(=O)NN=Cc2c(Cl)cccc2Cl)c1CSC1=NCCS1	nt	nt	0	nt
Cn1cccc1/C=N/NC(=O)c1sc2cc(Cl)ccc2c1Cl	56*	nt	nt	1
CCOc1cc2c(cc1/C=C/C(=O)O)OC(C)C2 (stereo not given)	47	nt	i	6
Cc1cc(/C=C(\C#N)C(=O)O)c(C)n1C1CC1	-3	-1	21*	2
CCn1cc(C(=O)O)c(=O)c2cc(F)c(N3CCN(C(=S)NC(=O)c4ccc(Br)cc4)CC3)cc21	18	31	nt	-1
Cc1ccc(NC(=S)C2=C(O)c3sccc3N(C)S2(=O)=O)cc1	11	13	24*	7
O=C(N/N=C/c1cn(Cc2cccc(F)c2)c2ccccc12)c1cc(O)cc(O)c1	66*	39	nt	nt
N#CC(C#N)=NNc1ccc([N+](=O)[O-])cc1	10	-106	15	24*
CN(C)c1ccc(N=Cc2nc(-c3ccccc3)oc2OC(=O)c2cccc(Br)c2)cc1	-3	-2	4	24*
COc1cc(OC)c(OC)cc1C=Nn1c(C)nnc1C	nt	nt	-14	nt
COc1cc(OC)cc(C(=O)NCc2cccnc2)c1	19	-1	4	19*
O=C1c2ccccc2S(=O)(=O)c2cc(C(=O)N3CCN(c4ccc(Cl)cn4)CC3)ccc21	nt	-53	3	17*
CCC(C)NC(=O)c1c(N)n(N=Cc2cccnc2)c2nc3ccccc3nc12 (stereo not given)	nt	nt	-102	nt
Cc1nc(SCC(=O)NCc2ccc3c(c2)OCO3)c(C#N)c2c1CCCC2	-7	-1	0	21*
Cc1ccc(N(CC(=O)NN=Cc2cccs2)S(C)(=O)=O)cc1Cl	nt	nt	4	nt
COc1ccc(C=NNc2ccc(S(=O)(=O)Nc3ccccc3C(=O)O)cc2[N+](=O)[O-])c(OC)c1	nt	-11	31*	nt
SMILES	UBC9 SUMO inh	Neddylation inh	UCH37 DUB inh	CTSL1 counter
COc1ccccc1-c1c(C#N)c(N)nc2c1CCc1ccccc1-2	98*	nt	i	1
CC(=O)N1CCc2cc(Br)cc(S(=O)(=O)CCC(=O)N3CCN(c4ccccn4)CC3)c21	0	7	2	21*
Oc1oc(-c2ccco2)nc1C=Nc1cccc(Cl)c1	25	-6	2	37*
O=C(CNS(=O)(=O)c1ccccc1)NN=Cc1ccncc1	nt	nt	3	nt
CN(CC(=O)Nc1cccc(F)c1)C(=O)c1cc(-c2ccco2)nc2ccccc12	nt	42*	-419	1
Cc1cccn2c(C=NOCc3cccc(F)c3)c(-c3ccc(Cl)cc3)nc12	nt	nt	-36	nt
Cc1ccc(C=NN2C(=O)c3ccccc3NC2c2ccc(C)cc2)cc1 (stereo not given)	nt	nt	-11	nt
COc1cc([N+](=O)[O-])cc(C=NN(CCC#N)C(C)=O)c1O	nt	nt	13	nt
Oc1ccc(Br)cc1C=Nc1ccc2c3c(cccc13)CC2	46	43*	4	-1
N#Cc1ccccc1Sc1ccccc1C(=O)NCC(c1ccco1)N1CCCCC1 (stereo not given)	nt	0	1	nt
CN(C)c1ccc(/C=[N+](\[O-])C(C)(C)C=NO)cc1	nt	nt	23*	nt
